For assay [1], the system named is B16-F10. Description: Antiproliferative activity against mouse B16F10 cells after 48 hrs by MTT assay. In kind it is functional, cell-based. The settings on record: B16-F10, 48 h. Summed up: (§1)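 Cells grown to log phase in RPMI 1640 with 10% FBS, seeded at 2×10^4 cells/mL, then left 24 h at 37 °C, 5% CO2 before dosing at pre-set concentrations. […] After 48 h exposure, MTT (2.5 mg/mL in PBS) was added for 4 h, then SDS/isobutyl alcohol/HCl extraction overnight at 37 °C, and OD read at 570 nm. Triplicate wells per concentration; each assay run at least three times; IC50 derived.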

The test system of a further assay is MCF7. Description: Antiproliferative activity against human MCF7 cells after 48 hrs by MTT assay. The assay is classed as functional, cell-based. To be noted: MCF7, 48 h. Summed up:
as §1

For another assay, the system named is HepG2. Description: Antiproliferative activity against human HepG2 cells after 48 hrs by MTT assay. In kind it is functional, cell-based. To be noted: HepG2, 48 h. Summed up: as §1
Assay [2] in a line: Inhibition of bovine brain tubulin polymerization after 20 mins by turbidimetry. Set-up: species or system Bos taurus. In outline:
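Bovine brain tubulin, purified in-house, used at 10 μM in glutamate buffer and preincubated with varying compound concentrations at 30 °C, then cooled to 0 °C. GTP added, mixtures warmed to 30 °C in a recording spectrophotometer, and assembly followed turbidimetrically. IC50 is the concentration inhibiting extent of assembly by 50% after 20 min.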

Assay [3] concerns B16-F10. The assay is described as follows: Cell cycle arrest in mouse B16F10 cells assessed as accumulation at G2/M phase at 2 ug/ml after 24 hrs by flow cytometry analysis (reference value: 17.67 %). In kind it is functional.
For assay [4], the system named is B16-F10. Description: Cell cycle arrest in mouse B16F10 cells assessed as accumulation at Go/G1 phase at 2 ug/ml after 24 hrs by flow cytometry analysis (reference value: 70.4 %). The assay is classed as functional.
Assay [5] has as its system B16-F10. Description: Cell cycle arrest in mouse B16F10 cells assessed as accumulation at S phase at 2 ug/ml after 24 hrs by flow cytometry analysis (reference value: 9.97 %). The assay is classed as functional.
For assay [6], the system named is B16-F10. Description: Cell cycle arrest in mouse B16F10 cells assessed as accumulation at G2/M phase at 1 ug/ml after 24 hrs by flow cytometry analysis (reference value: 17.67 %). The assay is classed as functional.
Assay [7] deals with B16-F10. Description: Cell cycle arrest in mouse B16F10 cells assessed as accumulation at S phase at 1 ug/ml after 24 hrs by flow cytometry analysis (reference value: 9.97 %). The assay is classed as functional.

The results in this text go back to ChEMBL document CHEMBL1926500, “Design, synthesis, biological evaluation and molecular modeling of 1,3,4-oxadiazoline analogs of combretastatin-A4 as novel antitubulin agents” (Bioorg Med Chem, 2012).

Consider `COc1ccc(/C=C\c2cc(OC)c(OC)c(OC)c2)cc1O` [COMBRETASTATIN A4], for which the IC50 with B16-F10 [1] is 0.75 µM; with MCF7, 0.48 µM; in the assay with HepG2, 0.54 µM; in [2], 2.9 µM.
As to `CC(=O)N1N=C(c2ccc3ccccc3c2)OC1c1ccc(Cl)cc1` (centres undefined), the IC50 worked out at 2.48 µM in the assay on B16-F10 [1], 2.63 µM in the assay with MCF7, 1.88 µM in the assay with HepG2 and 12.7 µM in assay [2]. Besides, in [2], the pIC50 is given as 4.44.
With `CC(=O)N1N=C(c2ccc3ccccc3c2)OC1c1ccc2ccccc2c1` (centres undefined), the half-inhibitory concentration (IC50) in the assay with B16-F10 [1] worked out at 1.56 µM; in the assay with MCF7 it was 1.01 µM; in the assay on HepG2, 0.85 µM; in assay [2], 4.3 µM. Besides, the Activity with B16-F10 [3] is 77.18%; in the assay on B16-F10 [4], 1.72%; in the assay on B16-F10 [5], 2.04%. Besides, the negative-log IC50 (pIC50) in assay [2] was found to be 4.93.
As to `CC(=O)N1N=C(c2ccc3ccccc3c2)OC1c1ccccc1[N+](=O)[O-]` (centres undefined), the IC50 was 9.01 µM with B16-F10 [1], 18.2 µM with MCF7, 12.3 µM in the assay with HepG2 and 140 µM in assay [2]. The negative-log IC50 (pIC50) in assay [2] stood at 3.4.
For `COc1cc2c(c(OC)c1OC)-c1ccc(OC)c(=O)cc1[C@@H](NC(C)=O)CC2` [COLCHICINE], the Activity in the assay on B16-F10 [6] came to 75.24%; with B16-F10 [7], 2.43%.
As to `CC(=O)N1N=C(c2ccc3ccccc3c2)OC1c1ccc([N+](=O)[O-])cc1` (centres undefined), the 50% inhibitory concentration (IC50) in the assay with B16-F10 [1] turned out to be 9.32 µM; with MCF7 it was 7.59 µM; in the assay with HepG2 it was 8.1 µM; in [2] it was 103 µM. The negative logarithm of the IC50 (pIC50) in assay [2] is given as 3.54.
In the case of `CC(=O)N1N=C(c2ccc3ccccc3c2)OC1c1ccsc1` (centres undefined), the IC50 is 8.56 µM in the assay with B16-F10 [1], 7.98 µM in the assay on MCF7, 6.82 µM in the assay on HepG2 and 51.9 µM in assay [2]. In addition, the pIC50 in assay [2] worked out at 3.79.
On to `CC(=O)N1N=C(c2ccc3ccccc3c2)OC1c1ccccc1Br` (centres undefined), for which the half-maximal inhibitory concentration (IC50) in the assay on B16-F10 [1] was found to be 6.98 µM; in the assay with MCF7, 5.49 µM; with HepG2 it was 3.98 µM; in assay [2], 51.5 µM. This molecule had a pIC50 in [2] of 3.88.
Regarding `CC(=O)N1N=C(c2ccc3ccccc3c2)OC1c1ccc(F)cc1` (centres undefined), the IC50 in the assay with B16-F10 [1] was 4.65 µM; in the assay on MCF7, 3.02 µM; in the assay on HepG2, 1.82 µM; in assay [2] it was 28.1 µM. In addition, the pIC50 in [2] is 4.07.
The like results for `CC(=O)N1N=C(c2ccc3ccccc3c2)OC1c1ccc(OCc2ccccc2)cc1` (centres undefined) were, in that order, 8.08 µM, 5.49 µM, 3.38 µM, 58.2 µM and 3.86.
The like results for `CC(=O)N1N=C(c2ccc3ccccc3c2)OC1c1ccc(C)cc1` (centres undefined) were, in that order, 3.85 µM, 2.9 µM, 2.26 µM, 30.5 µM and 4.03.
On the same counts, the results for `CC(=O)N1N=C(c2ccc3ccccc3c2)OC1c1cccc(F)c1` (centres undefined) are 1.61 µM, 1.98 µM, 1.86 µM, 9.2 µM and 4.55.
With `CC(=O)N1N=C(c2ccc3ccccc3c2)OC1c1ccccc1O` (centres undefined), the IC50 was determined as 2.58 µM in the assay with B16-F10 [1], 2.12 µM in the assay on MCF7, 1.84 µM with HepG2 and 27.1 µM in assay [2]. The molecule also yielded a pIC50 in assay [2] of 4.08.
`CC(=O)N1N=C(c2ccc3ccccc3c2)OC1c1ccc(Br)cc1` (centres undefined): the half-inhibitory concentration (IC50) in the assay on B16-F10 [1] was found to be 4.68 µM; with MCF7, 5.07 µM; in the assay with HepG2, 2.08 µM; in assay [2], 33.8 µM. The molecule also yielded a negative logarithm of the IC50 (pIC50) in assay [2] of 4.06.
Turning to `CC(=O)N1N=C(c2ccc3ccccc3c2)OC1c1cccc(Br)c1` (centres undefined), the 50% inhibitory concentration (IC50) in the assay with B16-F10 [1] is 2.36 µM; in the assay on MCF7, 2.34 µM; in the assay on HepG2 it was 1.68 µM; in assay [2] it was 19.4 µM. In addition, the negative logarithm of the IC50 (pIC50) in assay [2] came to 4.3.
Consider `CC(=O)N1N=C(c2ccc3ccccc3c2)OC1c1ccccc1F` (centres undefined), for which the concentration for half-maximal inhibition (IC50) with B16-F10 [1] worked out at 6.05 µM; with MCF7, 3.44 µM; with HepG2, 3.36 µM; in [2] it was 48.1 µM. In [2], this molecule returned a pIC50 of 3.84.
Turning to `CC(=O)N1N=C(c2ccc3ccccc3c2)OC1c1cccnc1` (centres undefined), the concentration for half-maximal inhibition (IC50) was determined as 3.06 µM in the assay with B16-F10 [1], 2.61 µM in the assay on MCF7, 2.86 µM in the assay with HepG2 and 20.1 µM in assay [2]. In [2], this molecule returned a pIC50 of 4.19.
The like results for `CC(=O)N1N=C(c2ccc3ccccc3c2)OC1c1ccccc1Cl` (centres undefined) were, in that order, 4.93 µM, 2.36 µM, 4.32 µM, 51.4 µM and 3.83.
The like results for `CC(=O)N1N=C(c2ccc3ccccc3c2)OC1c1ccccc1` (centres undefined) were, in that order, 2.57 µM, 2.43 µM, 2.11 µM, 21.2 µM and 4.17.
With `COc1ccc(C2OC(c3ccc4ccccc4c3)=NN2C(C)=O)cc1` (centres undefined), the IC50 was 6.86 µM in the assay on B16-F10 [1], 7.35 µM in the assay on MCF7, 3.6 µM in the assay on HepG2 and 105 µM in assay [2]. The molecule also returned a pIC50 in assay [2] of 3.51.
Turning to `CC(=O)N1N=C(c2ccc3ccccc3c2)OC1c1ccccn1` (centres undefined), the IC50 in the assay with B16-F10 [1] was determined as 7.18 µM; with MCF7 it was 6.02 µM; in the assay on HepG2, 5.26 µM; in assay [2], 53.8 µM. In addition, the pIC50 in assay [2] came to 3.77.
On the same counts, the results for `CC(=O)N1N=C(c2ccc3ccccc3c2)OC1c1ccncc1` (centres undefined) are 2.97 µM, 2.56 µM, 2.17 µM, 22.8 µM and 4.14.
